High-throughput results from PubChem.
APJ antagonist: blocks the human apelin receptor APJ; AID 2521; CHO-K1 APJ beta-arrestin complementation, luminescence; actives 0.32% (n = 330,000); inhibition, % at 20 µM; P35414;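 active = inhibition above about 40% at 20 µM, limit read from the data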;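 note: cells challenged with 10 nM apelin-13 agonist together with compound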
CXCR6 block: blocks human CXCR6 beta-arrestin recruitment; O00574; CHO-K1 PathHunter CXCR6 beta-arrestin, luminescence; inhibition, % at 20 µM; actives 0.36% (n = 360,000); AID 602244; in the data active = inhibition above about 34%, passing the limit was not always enough;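 note: antagonist mode with CXCL16 agonist at 10 nM final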
Target sequence (O00574 whole entry, looked up): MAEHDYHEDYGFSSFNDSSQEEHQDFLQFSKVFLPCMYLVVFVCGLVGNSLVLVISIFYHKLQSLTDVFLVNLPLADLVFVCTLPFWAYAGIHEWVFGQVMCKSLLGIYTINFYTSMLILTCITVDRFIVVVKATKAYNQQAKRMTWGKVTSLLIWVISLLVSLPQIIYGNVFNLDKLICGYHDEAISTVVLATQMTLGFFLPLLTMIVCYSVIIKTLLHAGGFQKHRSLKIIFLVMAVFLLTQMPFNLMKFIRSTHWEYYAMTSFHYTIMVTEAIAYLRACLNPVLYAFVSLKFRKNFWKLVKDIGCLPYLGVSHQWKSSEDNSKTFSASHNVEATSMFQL
B2AR ag: human beta-2 adrenergic receptor agonism by FAP. response, % (concentration not given with the values). actives 0.43% (n = 340,000). P07550. Am2.2-beta2AR cells, FAP receptor internalization, flow cytometry;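 active = response above a set limit, near 3 SD of response in nonfluorescent compounds, cut at about 42% in these data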
CCR6 antagonist: CCR6 (human) receptor antagonism. CHO-K1 CCR6 PathHunter beta-arrestin, luminescence, CCL20-stimulated. inhibition, % at 20 µM. actives 0.49% (n = 340,000);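 active = compounds whose inhibition of the agonist-driven luminescence signal at 20 µM reaches about 50%, limit read from the data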;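 note: cells stimulated with CCL20 at 14 nM final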
Target sequence (P51684 whole entry, looked up): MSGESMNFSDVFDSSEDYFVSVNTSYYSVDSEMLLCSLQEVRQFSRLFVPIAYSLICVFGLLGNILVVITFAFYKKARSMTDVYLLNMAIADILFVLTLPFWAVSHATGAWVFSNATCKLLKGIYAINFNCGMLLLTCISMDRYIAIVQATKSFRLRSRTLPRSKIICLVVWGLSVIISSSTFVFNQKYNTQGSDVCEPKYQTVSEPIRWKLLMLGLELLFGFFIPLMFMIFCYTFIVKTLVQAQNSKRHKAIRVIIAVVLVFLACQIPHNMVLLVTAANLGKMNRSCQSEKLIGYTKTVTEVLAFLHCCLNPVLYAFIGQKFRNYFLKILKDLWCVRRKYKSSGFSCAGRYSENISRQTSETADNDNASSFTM
PfG6PD inh: PfG6PD (Plasmodium falciparum) enzyme inhibition | PfGluPho enzyme, NADPH resazurin-diaphorase fluorescence | inhibition, % at 20 µM | actives 0.78% (n = 350,000) | AID 504690;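 active = inhibition reaching at least a set limit at 20 µM in the primary screen, cut at about 59% in these data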
APJ agonist: activates the human apelin receptor APJ | actives 0.11% (n = 330,000) | P35414 | activation, % at 20 µM | CHO-K1 APJ PathHunter beta-arrestin, luminescence; 0% DMSO wells, 100% apelin;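 active = activation more than six SD over the plate average, tested at 20 µM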
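assay system = CHO-K1 APJ beta-arrestin complementation cell line | input = cell density 1000 per well | dosing = compound 20 µM once, DMSO 1% | timing = compound 90 min 25 °C, reagent 1 h | measured by = luminescence from split beta-galactosidase complementation, Galacton Star/Emerald II substrate | read-out basis = APJ agonist activity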
APJ antag conf: confirmation of human APJ apelin receptor antagonists | shares compounds with APJ antagonist | APJ beta-arrestin recruitment, luminescence, antagonist mode | inhibition, % at 20 µM | actives 66% (n = 950) | AID 2766; in the data active = inhibition above about 50%
Each line names hits and unclear results; the compound was inactive in the other large screens (follow-up assays come after a bar, where shown). A selection: hits, their analogues and other compounds. The true share with any hit is near 1.7%.

CN(C)c1ccc(N=Nc2nc3ccccc3n2C)cc1	APJ antagonist 48.4, CXCR6 block 54.4, CCR6 antagonist 75.4 | APJ antag conf 107.7
Cc1ccc(NC(=O)Nc2ccc3c(c2)OCO3)c(Br)c1	APJ antagonist 41.0 | APJ antag conf inactive
CCOc1cc2[nH]c(=S)n(CCCN(CC)CC)c(=O)c2cc1OCC	none
Cc1ccc(CNC(=O)c2nnn(CC(=O)Nc3cccc(C)c3C)c2N)cc1	none
CC(=O)Nc1ccc(NCc2cccs2)cc1	APJ antagonist 104.4 | APJ antag conf inactive
CC1CCN(C(=O)CSc2nc3ccccc3c(=O)n2Cc2ccc3c(c2)OCO3)CC1	none
CC(C)CC1COC(=O)N1 (stereo unspecified)	none
Cc1ccc(NC(=O)c2ccco2)nc1	none (no result: APJ antagonist, APJ agonist)
CN(C)c1ncc(CN2CCC(C(=O)Nc3ccc(-n4cccn4)cc3)CC2)s1	none
O=[N+]([O-])c1ccccc1N/N=C/c1c[nH]c2ccccc12	APJ antagonist 44.0 | APJ antag conf 104.4
Cc1cc(C)c(NC(=S)N(CCN(C)C)Cc2cccs2)c(C)c1	none
CCOc1ccc(NC(=O)CC2C(=O)N(CC)C(=S)N2CCNC(C)=O)cc1 (stereo unspecified)	none
Nc1[nH]c2cc([N+](=O)[O-])ccc2c1-c1ccccn1	APJ antagonist 47.3 | APJ antag conf 99.5
O=C(/C=C/c1cn(-c2ccccc2)nc1-c1cccnc1)N1CCCC1	none (no result: APJ antagonist, APJ agonist)
CCOC(CNC(=O)c1cccn2c(=O)c3cc(Cl)ccc3nc12)OCC	APJ antagonist 50.5 | APJ antag conf inactive
Cc1ccc(C)c(N=Nc2ccc(O)c3ncccc23)c1	APJ antagonist 44.9, CCR6 antagonist 62.9 | APJ antag conf 74.1
CCn1c(SCC(=O)N/N=C/c2ccc(C)o2)nnc1-c1ccccc1	none
Cc1ccc(NC(=S)Nc2ccccn2)cc1C	none
Cn1nnnc1Sc1ncnc2scc(-c3ccc(-c4ccccc4)cc3)c12	none
O=C(c1ccco1)C(O)c1ccco1 (stereo unspecified)	APJ antagonist 52.3, CCR6 antagonist 58.5 | APJ antag conf 98.4
O=c1cc2oc3cc(O)c(O)cc3c(-c3ccccc3[N+](=O)[O-])c-2cc1O	APJ antagonist 60.9, CXCR6 block 58.5, CCR6 antagonist 78.2 | APJ antag conf 105.4
O=C(O)c1ccc(Nc2ccc([N+](=O)[O-])c3nonc23)cc1	APJ antagonist 42.0, CCR6 antagonist 59.2 | APJ antag conf 75.6
COc1ccc(S(=O)(=O)N2CCC(=O)N2)cc1	APJ antagonist 46.2 | APJ antag conf inactive
O=C(NCCOC(=O)c1cccs1)c1cccnc1	APJ antagonist 64.5 | APJ antag conf inactive
CCOC(=O)C1=C[C@@H](C(C)(C)C)N(S(=O)(=O)c2ccc(C)cc2)[C@H]1c1ccc(F)cc1	none (no result: APJ antagonist, B2AR ag, CCR6 antagonist, PfG6PD inh, APJ agonist)
COc1cccc(CNC(=O)C2CC(=O)N(C3CCCCC3)C2)c1 (stereo unspecified)	none
O=[N+]([O-])c1ccc(N/N=C/c2c[nH]c3ccccc23)cc1	APJ antagonist 42.9, CCR6 antagonist 57.6 | APJ antag conf 78.8
COc1ccc(Cl)cc1C(=O)NNC(=S)NC(=O)c1ccc(F)c(F)c1	APJ antagonist 40.2 | APJ antag conf inactive
Cc1cc(C(=O)NNc2ccc(C)c(C)c2)no1	APJ antagonist 42.0 | APJ antag conf 114.3
Cc1ccc(-c2csc3nc(C)n(-n4c(C)ccc4C)c(=O)c23)o1	APJ antagonist 47.8 | APJ antag conf inactive
COc1ccc(Nc2ccc([N+](=O)[O-])c3nonc23)c(OC)c1	APJ antagonist 44.3, CXCR6 block 44.5, CCR6 antagonist 60.0 | APJ antag conf 78.1
Clc1ccccc1C1Nc2cccc3cccc(c23)N1	none
CC([NH2+][O-])C(C)(C)NO (stereo unspecified)	APJ antagonist 46.6, CCR6 antagonist 50.5 | APJ antag conf inactive
COc1cccc(N=C2NC(=O)/C(=C/c3cc([N+](=O)[O-])ccc3O)S2)c1	APJ antagonist 41.4 | APJ antag conf 52.0
COc1ccc(-n2ncc(C(=O)NC3CC3)c2C2CCN(C(=O)OC(C)(C)C)CC2)cc1	none
S=C1NCN(Cc2ccco2)CN1c1cccc2ccccc12	none
CC1Nc2ncnc(N3CCN(c4ccccn4)CC3)c2N(Cc2ccccc2)C1=O (stereo unspecified)	APJ antagonist 64.6, CXCR6 block 68.5, CCR6 antagonist 79.0 | APJ antag conf 109.9
CCOCCOC(=O)C1=C(C)NC2=C(C(=O)CC(c3cccs3)C2)C1c1ccsc1 (stereo unspecified)	APJ antagonist 44.9 | APJ antag conf 56.8
Cc1ccc(NC(=O)c2cc(N3C(=O)CCC3=O)ccc2N2CCOCC2)cc1	none
CC[N+](CC)(CC#Cc1ccccc1)CC(=O)c1ccc(Cl)cc1	APJ antagonist 77.3, CCR6 antagonist 68.8 | APJ antag conf inactive
CCOC(=O)c1cc(CC)sc1NC(=O)CN1C(=O)C(=O)N(CC(C)C)C1=O	none
Oc1ccc(/C=N/n2cc(-c3ccccc3)[nH]c2=S)cc1	none
Cc1ccc(NNC(=O)c2c(C)noc2C)cc1Cl	APJ antagonist 55.8 | APJ antag conf 69.7
O=C(NNc1c2ccccc2nc2ccccc12)c1ccc(O)cc1	APJ antagonist 41.3, CCR6 antagonist 56.5 | APJ antag conf 69.1
CCn1nc(C)cc1-c1nnc(Sc2ncc([N+](=O)[O-])s2)n1C	APJ antagonist 57.1, CXCR6 block 84.3, CCR6 antagonist 96.6 | APJ antag conf 65.1
COc1ccc(NC(=S)Nc2cccc([N+](=O)[O-])c2)cc1	none
CC1O[C@@H](O[C@H](C)CC/C=C/C(=O)O)C(O)C[C@H]1O (stereo partly specified)	none
C[C@H](CO)N1C[C@H](C)[C@H](CN(C)S(=O)(=O)c2ccc(-n3cccn3)cc2)OCc2cnnn2CCCC1=O	none (no result: APJ antagonist, B2AR ag, CCR6 antagonist, APJ agonist)
COc1cc(CCC(N)c2cccc(O)c2)cc(OC)c1OC (stereo unspecified)	none (no result: APJ antagonist, APJ agonist)
COc1cc(/C=N/NS(=O)(=O)c2ccc(C)c([N+](=O)[O-])c2)cc([N+](=O)[O-])c1O	APJ antagonist 50.4 | APJ antag conf 59.7
O=C(O)c1cccc(Nc2ccc([N+](=O)[O-])c3nonc23)c1	APJ antagonist 41.4, CCR6 antagonist 57.5 | APJ antag conf 78.0
c1cnc(NCCSSCCNc2ncccn2)nc1	none (no result: APJ antagonist, B2AR ag, CCR6 antagonist, APJ agonist)
COc1ccc2nc(NC(=O)CSC3=NCCS3)sc2c1	APJ antagonist 41.3 | APJ antag conf inactive
Cc1ccc(Sc2cc(NCCCO)c([N+](=O)[O-])c3nonc23)cc1	none
Cc1ncc(N=Nc2ccccc2Cl)c(-c2ccccc2)n1	none
O=C1Nc2ccc(Br)cc2C1=Nc1ccc(-c2nnc3n2CCCCC3)cc1	APJ antagonist 49.3 (no result: CXCR6 block, B2AR ag, CCR6 antagonist, PfG6PD inh) | APJ antag conf 126.1
